# Measured values from ChEMBL document CHEMBL1926569, “Novel (E)-1-(4-methyl-2-(alkylamino)thiazol-5-yl)-3-arylprop-2-en-1-ones as potent antimicrobial agents” (2011).
# What was measured:
# Enterococcus faecalis [1] = test: Antibacterial activity against Enterococcus faecalis isolated from human incubated for 24 hrs followed by serial sub-cultivation for 24 hrs by microdilution; format: functional
# In short: (§1)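 MBC: after the 24 h LB broth microdilution (1.0 × 10⁴ CFU per well, 160 rpm), wells were serially sub-cultured into fresh broth plates and incubated a further 24 h. MBC is the lowest concentration with no visible growth, taken as 99.5% killing of the original inoculum. Duplicate, repeated three times.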
# Aspergillus ochraceus [2] = test: Antifungal activity against Aspergillus ochraceus ATCC 12066 after 72 hrs by serial dilution technique; format: functional; settings: ATCC 12066, 72 h
# In short: (§2)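 Modified microdilution in 96-well plates. Fungi were kept on malt agar at 4 °C. Spores were washed off in sterile 0.85% saline with 0.1% Tween 80. Compounds were dissolved at 1 mg/ml in 5% DMSO with 0.1% Tween 80 and added to malt broth with inoculum. Plates were shaken at 160 rpm for 72 h at 28 °C. Duplicate, repeated three times.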
# Aspergillus ochraceus [3] = test: Ratio of ketoconazole to compound for Aspergillus ochraceus ATCC 12066; format: functional
# Staphylococcus aureus [4] = test: Antibacterial activity against Staphylococcus aureus ATCC 6538 after 24 hrs by microdilution method; format: functional; settings: ATCC 6538, 24 h
# In short: (§3)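 Broth microdilution in 96-well plates. Bacterial suspensions were adjusted in sterile saline to 1.0 × 10⁵ CFU/ml, prepared daily and kept at 4 °C. Compound was added to LB broth with 1.0 × 10⁴ CFU per well and shaken at 160 rpm for 24 h at […] (so in the source). MIC is the lowest concentration with no visible growth under a binocular microscope. OD655 was also read. Duplicate, repeated three times.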
# Candida albicans [5] = test: Ratio of ketoconazole to compound for Candida albicans isolated from human; format: functional
# Aspergillus ochraceus [6] = test: Ratio of bifonazole to compound for Aspergillus ochraceus ATCC 12066; format: functional
# Listeria monocytogenes [7] = test: Antibacterial activity against Listeria monocytogenes NCTC 7973 after 24 hrs by microdilution method; format: functional; settings: NCTC 7973, 24 h; in short: as §3
# Candida albicans [8] = test: Antifungal activity against Candida albicans isolated from human incubated for 72 hrs followed by serial sub-cultivation for 72 hrs by serial dilution technique; format: functional
# In short: (§4)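 MFC: material from 72 h malt broth microdilution wells was serially sub-cultured into fresh broth plates and incubated a further 72 h at 28 °C. Fungicidal concentration is taken from growth after sub-culture. Duplicate, repeated three times.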
# Aspergillus ochraceus [9] = test: Antifungal activity against Aspergillus ochraceus ATCC 12066 incubated for 72 hrs followed by serial sub-cultivation for 72 hrs by serial dilution technique; format: functional; settings: ATCC 12066, 72 h; in short: as §4
# Bacillus cereus [10] = test: Antibacterial activity against clinical isolate of Bacillus cereus after 24 hrs by microdilution method; format: functional; in short: as §3
# Staphylococcus aureus [11] = test: Antibacterial activity against Staphylococcus aureus ATCC 6538 incubated for 24 hrs followed by serial sub-cultivation for 24 hrs by microdilution method; format: functional; settings: ATCC 6538, 24 h; in short: as §1
# Aspergillus niger [12] = test: Ratio of bifonazole to compound for Aspergillus niger ATCC 6275; format: functional
# Aspergillus flavus [13] = test: Antifungal activity against Aspergillus flavus ATCC 9643 incubated for 72 hrs followed by serial sub-cultivation for 72 hrs by serial dilution technique; format: functional; settings: ATCC 9643, 72 h; in short: as §4
# Talaromyces funiculosus [14] = test: Antifungal activity against Penicillium funiculosum ATCC 36839 after 72 hrs by serial dilution technique; format: functional; settings: ATCC 36839, 72 h; in short: as §2
# Micrococcus flavus [15] = test: Antibacterial activity against Micrococcus flavus ATCC 10240 after 24 hrs by microdilution method; format: functional; settings: ATCC 10240, 24 h; in short: as §3
# Candida albicans [16] = test: Antifungal activity against Candida albicans isolated from human after 72 hrs by serial dilution technique; format: functional; in short: as §2
# Aspergillus niger [17] = test: Antifungal activity against Aspergillus niger ATCC 6275 after 72 hrs by serial dilution technique; format: functional; settings: ATCC 6275, 72 h; in short: as §2
# Aspergillus ochraceus [18] = test: Antifungal activity against Aspergillus ochraceus after 72 hrs by serial dilution technique
# Pseudomonas aeruginosa [19] = test: Antibacterial activity against Pseudomonas aeruginosa ATCC 27853 after 24 hrs by microdilution method; format: functional; settings: ATCC 27853, 24 h; in short: as §3
# Penicillium ochrochloron [20] = test: Ratio of bifonazole to compound for Penicillium ochrochloron ATCC 9112; format: functional
# Salmonella typhimurium [21] = test: Antibacterial activity against Salmonella Typhimurium ATCC 13311 incubated for 24 hrs followed by serial sub-cultivation for 24 hrs by microdilution; format: functional, Salmonella enterica subsp. enterica serovar Typhimurium; settings: Salmonella enterica, ATCC 13311, 24 h; in short: as §1
# Listeria monocytogenes [22] = test: Antibacterial activity against Listeria monocytogenes NCTC 7973 incubated for 24 hrs followed by serial sub-cultivation for 24 hrs by microdilution; format: functional; settings: NCTC 7973, 24 h; in short: as §1
# Pseudomonas aeruginosa [23] = test: Ratio of ampicillin MIC to compound MIC for Pseudomonas aeruginosa ATCC 27853; format: functional
# Aspergillus fumigatus [24] = test: Antifungal activity against Aspergillus fumigatus isolated from human incubated for 72 hrs followed by serial sub-cultivation for 72 hrs by serial dilution technique; format: functional; in short: as §4
# Escherichia coli [25] = test: Antibacterial activity against Escherichia coli ATCC 35210 after 24 hrs by microdilution method; format: functional; settings: ATCC 35210, 24 h; in short: as §3
# Penicillium ochrochloron [26] = test: Antifungal activity against Penicillium ochrochloron ATCC 9112 incubated for 72 hrs followed by serial sub-cultivation for 72 hrs by serial dilution technique; format: functional; settings: ATCC 9112, 72 h; in short: as §4
# Penicillium ochrochloron [27] = test: Antifungal activity against Penicillium ochrochloron ATCC 9112 after 72 hrs by serial dilution technique; format: functional; settings: ATCC 9112, 72 h; in short: as §2
# Talaromyces funiculosus [28] = test: Ratio of bifonazole to compound for Penicillium funiculosum ATCC 36839; format: functional
# Aspergillus fumigatus [29] = test: Ratio of ketoconazole to compound for Aspergillus fumigatus isolated from human; format: functional
# Salmonella typhimurium [30] = test: Antibacterial activity against Salmonella Typhimurium ATCC 13311 after 24 hrs by microdilution method; format: functional, Salmonella enterica subsp. enterica serovar Typhimurium; settings: Salmonella enterica, ATCC 13311, 24 h; in short: as §3
# Trichoderma viride [31] = test: Antifungal activity against Trichoderma viride IAM 5061 after 72 hrs by serial dilution technique; format: functional; settings: IAM 5061, 72 h; in short: as §2
# Aspergillus flavus [32] = test: Antifungal activity against Aspergillus flavus ATCC 9643 after 72 hrs by serial dilution technique; format: functional; settings: ATCC 9643, 72 h; in short: as §2
# Pseudomonas aeruginosa [33] = test: Antibacterial activity against Pseudomonas aeruginosa ATCC 27853 incubated for 24 hrs followed by serial sub-cultivation for 24 hrs by microdilution; format: functional; settings: ATCC 27853, 24 h; in short: as §1
# Micrococcus flavus [34] = test: Antibacterial activity against Micrococcus flavus ATCC 10240 incubated for 24 hrs followed by serial sub-cultivation for 24 hrs by microdilution; format: functional; settings: ATCC 10240, 24 h; in short: as §1
# Escherichia coli [35] = test: Antibacterial activity against Escherichia coli ATCC 35210 incubated for 24 hrs followed by serial sub-cultivation for 24 hrs by microdilution; format: functional; settings: ATCC 35210, 24 h; in short: as §1
# Aspergillus niger [36] = test: Antifungal activity against Aspergillus niger ATCC 6275 incubated for 72 hrs followed by serial sub-cultivation for 72 hrs by serial dilution technique; format: functional; settings: ATCC 6275, 72 h; in short: as §4
# Bacillus cereus [37] = test: Antibacterial activity against clinical isolate of Bacillus cereus incubated for 24 hrs followed by serial sub-cultivation for 24 hrs by microdilution; format: functional; in short: as §1
# Trichoderma viride [38] = test: Ratio of bifonazole to compound for Trichoderma viride IAM 5061; format: functional
# Trichoderma viride [39] = test: Antifungal activity against Trichoderma viride IAM 5061 incubated for 72 hrs followed by serial sub-cultivation for 72 hrs by serial dilution technique; format: functional; settings: IAM 5061, 72 h; in short: as §4
# Candida albicans [40] = test: Ratio of bifonazole to compound for Candida albicans isolated from human; format: functional
# Penicillium ochrochloron [41] = test: Ratio of ketoconazole to compound for Penicillium ochrochloron ATCC 9112; format: functional
# Enterococcus faecalis [42] = test: Antibacterial activity against Enterococcus faecalis isolated from human after 24 hrs by microdilution method; format: functional; in short: as §3
# Talaromyces funiculosus [43] = test: Antifungal activity against Penicillium funiculosum ATCC 36839 incubated for 72 hrs followed by serial sub-cultivation for 72 hrs by serial dilution technique; format: functional; settings: ATCC 36839, 72 h; in short: as §4
structure (smiles),measurement,setting,value
CNc1nc(C)c(C(=O)/C=C/c2ccc(F)cc2)s1,MBC,Enterococcus faecalis [1],72.5 µM
same,MIC,Aspergillus ochraceus [2],36.2 µM
same,Ratio,Aspergillus ochraceus [3],10
same,MIC,Staphylococcus aureus [4],72.5 µM
same,Ratio,Candida albicans [5],10
same,Ratio,Aspergillus ochraceus [6],10
same,MIC,Listeria monocytogenes [7],90.6 µM
same,MFC,Candida albicans [8],90.6 µM
same,MFC,Aspergillus ochraceus [9],72.5 µM
same,MIC,Bacillus cereus [10],36.2 µM
same,MBC,Staphylococcus aureus [11],72.5 µM
same,Ratio,Aspergillus niger [12],10
same,MFC,Aspergillus flavus [13],90.6 µM
same,MIC,Talaromyces funiculosus [14],36.2 µM
same,MIC,Micrococcus flavus [15],32.6 µM
same,MIC,Candida albicans [16],72.5 µM
same,MIC,Aspergillus niger [17],36.2 µM
same,MIC,Aspergillus ochraceus [18],36.2 µM
same,MIC,Pseudomonas aeruginosa [19],72.5 µM
same,Ratio,Penicillium ochrochloron [20],10
same,MBC,Salmonella typhimurium [21],72.5 µM
same,MBC,Listeria monocytogenes [22],90.6 µM
same,Ratio,Pseudomonas aeruginosa [23],10
same,MFC,Aspergillus fumigatus [24],72.5 µM
same,MIC,Escherichia coli [25],54.3 µM
same,MFC,Penicillium ochrochloron [26],72.5 µM
same,MIC,Penicillium ochrochloron [27],36.2 µM
same,Ratio,Talaromyces funiculosus [28],10
same,Ratio,Aspergillus fumigatus [29],10
same,MIC,Salmonella typhimurium [30],54.3 µM
same,MIC,Trichoderma viride [31],72.5 µM
same,MIC,Aspergillus flavus [32],36.2 µM
same,MBC,Pseudomonas aeruginosa [33],111 µM
same,MBC,Micrococcus flavus [34],72.5 µM
same,MBC,Escherichia coli [35],72.5 µM
same,MFC,Aspergillus niger [36],72.5 µM
same,MBC,Bacillus cereus [37],54.3 µM
same,Ratio,Trichoderma viride [38],10
same,MFC,Trichoderma viride [39],90.6 µM
same,Ratio,Candida albicans [40],10
same,Ratio,Penicillium ochrochloron [41],10
same,MIC,Enterococcus faecalis [42],54.3 µM
same,MFC,Talaromyces funiculosus [43],72.5 µM
CNc1nc(C)c(C(=O)/C=C/c2cccc(F)c2)s1,MBC,Enterococcus faecalis [1],72.5 µM
same,MIC,Aspergillus ochraceus [2],36.2 µM
same,Ratio,Aspergillus ochraceus [3],10
same,MIC,Staphylococcus aureus [4],72.5 µM
same,Ratio,Candida albicans [5],10
same,Ratio,Aspergillus ochraceus [6],10
same,MIC,Listeria monocytogenes [7],90.6 µM
same,MFC,Candida albicans [8],72.5 µM
same,MFC,Aspergillus ochraceus [9],72.5 µM
same,MIC,Bacillus cereus [10],72.5 µM
same,MBC,Staphylococcus aureus [11],90.6 µM
same,Ratio,Aspergillus niger [12],10
same,MFC,Aspergillus flavus [13],90.6 µM
same,MIC,Talaromyces funiculosus [14],36.2 µM
same,MIC,Micrococcus flavus [15],18.1 µM
same,MIC,Candida albicans [16],51.3 µM
same,MIC,Aspergillus niger [17],54.3 µM
same,MIC,Aspergillus ochraceus [18],36.2 µM
same,MIC,Pseudomonas aeruginosa [19],54.3 µM
same,Ratio,Penicillium ochrochloron [20],10
same,MBC,Salmonella typhimurium [21],90.6 µM
same,MBC,Listeria monocytogenes [22],90.6 µM
same,Ratio,Pseudomonas aeruginosa [23],10
same,MFC,Aspergillus fumigatus [24],72.5 µM
same,MIC,Escherichia coli [25],54.3 µM
same,MFC,Penicillium ochrochloron [26],72.5 µM
same,MIC,Penicillium ochrochloron [27],36.2 µM
same,Ratio,Talaromyces funiculosus [28],10
same,Ratio,Aspergillus fumigatus [29],10
same,MIC,Salmonella typhimurium [30],72.5 µM
same,MIC,Trichoderma viride [31],36.2 µM
same,MIC,Aspergillus flavus [32],36.2 µM
same,MBC,Pseudomonas aeruginosa [33],72.5 µM
same,MBC,Micrococcus flavus [34],72.5 µM
same,MBC,Escherichia coli [35],72.5 µM
same,MFC,Aspergillus niger [36],72.5 µM
same,MBC,Bacillus cereus [37],90.6 µM
same,Ratio,Trichoderma viride [38],10
same,MFC,Trichoderma viride [39],72.5 µM
same,Ratio,Candida albicans [40],10
same,Ratio,Penicillium ochrochloron [41],10
same,MIC,Enterococcus faecalis [42],54.3 µM
same,MFC,Talaromyces funiculosus [43],72.5 µM
CC1(C)S[C@@H]2[C@H](NC(=O)[C@H](N)c3ccccc3)C(=O)N2[C@H]1C(=O)O [AMPICILLIN],MBC,Enterococcus faecalis [1],372 µM
same,MIC,Staphylococcus aureus [4],248 µM
same,MIC,Listeria monocytogenes [7],372 µM
same,MIC,Bacillus cereus [10],248 µM
same,MBC,Staphylococcus aureus [11],372 µM
same,MIC,Micrococcus flavus [15],248 µM
same,MIC,Pseudomonas aeruginosa [19],744 µM
same,MBC,Salmonella typhimurium [21],492 µM
same,MBC,Listeria monocytogenes [22],744 µM
same,MIC,Escherichia coli [25],372 µM
same,MIC,Salmonella typhimurium [30],248 µM
same,MBC,Pseudomonas aeruginosa [33],1240 µM
same,MBC,Micrococcus flavus [34],372 µM
same,MBC,Escherichia coli [35],492 µM
same,MBC,Bacillus cereus [37],372 µM
same,MIC,Enterococcus faecalis [42],248 µM
